{"source": "ChEMBL document CHEMBL4808161", "about": "“Structure-Activity Relationship Study of Amidobenzimidazole Analogues Leading to Potent and Systemically Administrable Stimulator of Interferon Gene (STING) Agonists” (J Med Chem, 2021)", "key": {"[1]": {"assay": "Half life in rat at 1 mg/kg, iv", "assay_type": "ADME, organism-based", "settings": "in vivo"}, "[2]": {"assay": "AUClast in rat at 1 mg/kg, iv", "assay_type": "ADME, organism-based", "parameters": "time 0 - last, route intravenous, dose 1 mg/kg", "settings": "in vivo"}, "[3]": {"assay": "Observed AUCinfinity in rat at 1 mg/kg, iv", "assay_type": "ADME, organism-based", "parameters": "time infinity, route intravenous, dose 1 mg/kg", "settings": "in vivo"}, "[4]": {"assay": "Observed clearance in rat at 1 mg/kg, iv", "assay_type": "ADME, organism-based", "settings": "in vivo"}, "[5]": {"assay": "Observed MRT infinity in rat at 1 mg/kg, iv", "assay_type": "ADME, organism-based", "settings": "in vivo"}, "[6]": {"assay": "Observed volume of distribution at steady state in rat at 1 mg/kg, iv", "assay_type": "ADME, organism-based", "settings": "in vivo, read-out: Vdss"}, "[7]": {"target": "T1, Stimulator of interferon genes protein (Homo sapiens, UniProt Q86WV6)", "T1 sequence (Q86WV6 whole entry)": "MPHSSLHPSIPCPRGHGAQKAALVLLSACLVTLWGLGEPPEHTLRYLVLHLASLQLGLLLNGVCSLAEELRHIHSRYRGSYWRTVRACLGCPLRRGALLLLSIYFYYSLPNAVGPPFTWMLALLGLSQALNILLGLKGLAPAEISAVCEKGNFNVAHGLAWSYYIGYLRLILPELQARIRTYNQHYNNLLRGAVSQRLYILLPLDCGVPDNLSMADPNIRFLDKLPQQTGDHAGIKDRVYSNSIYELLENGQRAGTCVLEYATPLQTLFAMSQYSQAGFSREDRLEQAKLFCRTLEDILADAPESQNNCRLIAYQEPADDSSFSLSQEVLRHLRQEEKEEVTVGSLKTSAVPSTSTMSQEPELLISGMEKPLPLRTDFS", "assay": "Binding affinity to 6His-tagged human STING measured after 3 hrs by HTRF assay"}, "[8]": {"assay": "Toxicity in orthotopic BALB/c mouse co-inoculated with mouse 4T1 […] cells assessed as drug tolerance at 10 mg/kg, iv administered on day 1,4 and 7 post inoculation", "assay_type": "organism-based", "settings": "in vivo, 168 h, time 7 day", "procedure,_shortened": "(§1)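 BALB/c mice received 5 × 10⁵ 4T1 cells into the breast fat pad (orthotopic), with n = 5. Dosing began when tumours reached about 50−100 mm³: 10 mg/kg iv on days 1, 4 and 7, against a vehicle group. Body weight and tumour volume were recorded twice weekly, with tolerance and survival followed after each injection.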"}, "[9]": {"assay": "Toxicity in orthotopic BALB/c mouse co-inoculated with mouse 4T1 […] cells assessed as weight loss at 10 mg/kg, iv administered on day 1,4 and 7 post inoculation", "assay_type": "organism-based", "settings": "in vivo, 168 h, time 7 day", "procedure,_shortened": "as §1"}, "[10]": {"target": "T1, Stimulator of interferon genes protein", "assay": "Activation of human STING expressed in THP1-Dual cells incubated for 24 hrs by secreted luciferase reporter gene assay"}, "[11]": {"target": "T2, Stimulator of interferon genes protein (Mus musculus, UniProt Q3TBT3)", "T2 sequence (Q3TBT3 whole entry)": "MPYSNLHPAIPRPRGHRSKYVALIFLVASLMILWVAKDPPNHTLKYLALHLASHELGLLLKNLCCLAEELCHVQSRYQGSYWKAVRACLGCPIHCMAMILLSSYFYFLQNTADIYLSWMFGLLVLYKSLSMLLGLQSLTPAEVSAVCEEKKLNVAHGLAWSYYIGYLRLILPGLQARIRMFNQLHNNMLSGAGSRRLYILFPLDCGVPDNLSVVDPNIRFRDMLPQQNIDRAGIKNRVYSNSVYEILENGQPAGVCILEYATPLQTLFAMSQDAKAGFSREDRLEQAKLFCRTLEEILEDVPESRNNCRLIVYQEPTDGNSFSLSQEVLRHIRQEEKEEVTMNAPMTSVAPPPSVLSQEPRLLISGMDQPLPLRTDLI", "assay": "Activation of mouse STING expressed in RAW-Lucia ISG cells incubated for 24 hrs by secreted luciferase reporter gene assay"}, "[12]": {"target": "T1, Stimulator of interferon genes protein", "assay": "Inhibition of [3H]-cGAMP binding to STING (unknown origin)"}, "[13]": {"target": "T1, Stimulator of interferon genes protein", "assay": "Agonist activity at wild type human STING expressed in baculovirus infected Sf21 insect cells"}, "[14]": {"target": "Stimulator of interferon genes protein (Homo sapiens, UniProt Q86WV6, G230A/R293Q/R71H)", "sequence (Q86WV6 whole entry R71H/G230A/R293Q)": "as the sequence (Q86WV6 whole entry) above, with R71H, G230A, R293Q counted along it", "assay": "Agonist activity at human STING HAQ expressed in baculovirus infected Sf21 insect cells"}}}
{"smiles": "CCn1nc(C)cc1C(=O)/N=c1\\[nH]c2cc(-c3ncn[nH]3)cc(OC)c2n1C/C=C/Cn1/c(=N/C(=O)c2cc(C)nn2CC)[nH]c2cc(C(N)=O)cc(OCCCN3CCOCC3)c21", "values": [{"measurement": "half-life", "setting": "[1]", "result": 41.8, "unit": "min"}, {"measurement": "AUC(0-t)", "setting": "[2]", "result": 678, "unit": "ng·h/mL"}, {"measurement": "AUC(0-inf)", "setting": "[3]", "result": 705, "unit": "ng·h/mL"}, {"measurement": "clearance", "setting": "[4]", "result": 23.9, "unit": "mL/min/kg"}, {"measurement": "MRT inf", "setting": "[5]", "result": 30.2, "unit": "min"}, {"measurement": "Vd", "setting": "[6]", "result": 0.722, "unit": "L/kg"}, {"measurement": "EC50", "setting": "[7]", "result": 0.0062, "unit": "µM"}, {"measurement": "Activity", "setting": "[8]", "result": "Non-Toxic"}, {"measurement": "Activity", "setting": "[9]", "result": "Toxic"}, {"measurement": "EC50", "setting": "[10]", "result": 0.24, "unit": "µM"}, {"measurement": "EC50", "setting": "[11]", "result": 39.5, "unit": "µM"}]}
{"smiles": "CCn1nc(C)cc1C(=O)/N=c1\\[nH]c2cc(C(=O)O)ccc2n1C[C@@H](O)c1ccccc1", "values": [{"measurement": "IC50", "setting": "[12]", "result": 14, "unit": "µM"}]}
{"smiles": "COc1cc2cc(C(=O)CCC(=O)O)sc2cc1OC", "values": [{"measurement": "EC50", "setting": "[13]", "result": 24, "unit": "µM"}, {"measurement": "EC50", "setting": "[14]", "result": 8.3, "unit": "µM"}]}
